Compound activity deposited in PubChem by several laboratories.
The entries come from a sample that favours hits as a whole.
NALP3 yeast inh – NALP3 inhibition in yeast. Yeast reconstituted NLRP3/ASC/caspase-1, beta-gal luminescence, 24 h. inhibition, % at 10 µM. hit rate 0.39% among 330,000. AID 2825;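 active = inhibition of 50% or more; inactive = inhibition below 50%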;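 note: plate controls were induced DMSO wells for no effect and uninduced yeast grown without galactose for full effect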
Calb FLC – affects C. albicans growth with fluconazole; hit rate 0.57% among 300,000; growth inhibition, % (concentration not given with the values); AID 1979; C. albicans CaCi-2 + fluconazole, Alamar Blue growth, 48 h;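 active = growth inhibition above about 58% in most replicates, limit read from the data, passing the limit was not always enough; inconclusive = exactly half the replicates above a set limit; inactive = most replicates below a set limit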;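 note: all wells also contain fluconazole at 8 µg/ml as a sub-toxic cotreatment; 0% = median of DMSO wells and 100% = median of geldanamycin control wells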
PolyA inh – inhibitors of polyadenylation in S. cerevisiae; AID 1875; activity score, % at 12 µM; S. cerevisiae SKY197-pL101 polyadenylation reporter, beta-gal luminescence; efflux-impaired pdr1/pdr3 knockout yeast; score 100 = 6 SD above DMSO; hit rate 0.02% among 300,000;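 active = lowest replicate activity score at least 50, where 100 means six control SD above control mean; inconclusive = lowest score under 50 but half or more replicates reach 50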;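 note: yeast exposed to compound for 9 h at 30 °C; higher score means more reporter readthrough which indicates perturbed polyadenylation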
NALP1 yeast inh – inhibitors of NALP1 inflammasome in yeast; S. cerevisiae NALP1/ASC/caspase-1 growth, X-gal OD620, 72 h; inhibition, % at 10 µM; hit rate 0.61% among 280,000; AID 2071; in the data active = inhibition mostly above about 24%, no sharp cut-off; inactive = mostly below about 32%
Lmaj promast – reduces viability of Leishmania major promastigotes; resazurin fluorescence viability; inhibition, % at 10 µM; hit rate 9% among 200,000; AID 1063; in the data active = inhibition above about 50%;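 note: promastigotes grown with compound for 44 hours at 28 °C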
T cruzi repl – blocks replication of Trypanosoma cruzi | T. cruzi beta-gal in NIH3T3, luminescence, 90 h | inhibition, % (test concentration not listed) | hit rate 1.4% among 300,000 | AID 1885;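 active = mean inhibition across valid replicates above about 55%, limit read from the data; inconclusive = mean below that limit but half or more replicates reach it; inactive = mean below it, under half of replicates reach it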;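 note: signal also drops with host cell toxicity which is not excluded here; 0% = plate median of DMSO wells and 100% = zero luminescence signal; higher percent means less beta-gal luminescence so fewer parasites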
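System: Mouse NIH/3T3 fibroblasts infected with β-gal-expressing T. cruzi Tulahuen C4 | Quantity: NIH/3T3 cells, 5,000 per well | Reagent: 5000 reporter trypomastigotes per well | Dosing: Compound pinned at 50 nL/well, DMSO | Schedule: 3 h host attachment, then at least 90 h co-culture | Detection: GalScreen luminescence, 60 min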
The depositor's hits bear a star; ? = inconclusive; · = not tested or not shown.

SMILES	NALP3 yeast inh	Calb FLC	PolyA inh	NALP1 yeast inh	Lmaj promast	T cruzi repl
CC(C)=CCc1cc2c(=O)c3c(O)c4c(cc3oc2c(O)c1O)OC(C)C4(C)C (configuration not stated)	5.7	94.7*	-5.1	·	·	67.1*
COC(=O)c1sc(NC(=O)c2ccc([N+](=O)[O-])o2)c(C#N)c1C	16.9	31.5	-4.7	·	·	56.8*
Cc1ccc2nc(NCc3ccccc3)[nH]c2c1	·	-8.0	18.0	-2.3	64.8*	-16.4
COc1ccc(C(=O)CCC(=O)N2CCN(c3ccc([N+](=O)[O-])cc3)CC2)cc1	9.0	-2.3	2.5	23.5	·	-5.0
CC(=O)NC1C(=O)N=C(SC(C)C(=O)Nc2cccc(Cl)c2)NC1=O (configuration not stated)	2.0	2.0	-7.3	-1.6	63.4*	-18.6
CCN(CC)c1ccc(NC(=O)c2ccc(=O)[nH]c2)cc1S(=O)(=O)Nc1ccccc1OC	8.9	12.7	-12.0	-10.6	1.2	-5.6
CCc1ccc2[nH]c3nc(N/N=C/c4ccc(O)cc4O)nnc3c2c1	31.4	?	-18.8	-11.2	·	56.8*
C=CCn1cccc(C(=O)Nc2cc(OC)ccc2OC)c1=O	13.2	-15.8	-3.5	16.8	-1.4	10.5
CC(SCc1ccccc1)C(=O)Nc1ccccc1-c1ccccc1 (configuration not stated)	16.0	7.4	-1.8	-1.4	56.9*	-8.1
Cc1ccc(-c2[nH]nc3c2C(c2ccsc2)C(C#N)=C(N)O3)cc1 (configuration not stated)	10.3	3.9	-3.6	0.8	6.7	-7.2
O=S(=O)(NCC(c1cccnc1)N1CCN(c2ccccc2)CC1)c1cc(F)ccc1F (configuration not stated)	-1.2	-3.6	15.5	38.0	96.8*	76.0*
Fc1ccc(Nc2nc(-c3ccncc3)cs2)cc1	3.8	-9.4	-12.8	14.7	11.7	46.9
COc1ccc(-n2cnc3cc(C(=O)NCCN4CCOCC4)ccc32)cc1	11.4	9.6	-14.6	4.7	0.3	-21.5
Cc1cc(C)n2ncc(C(=O)NCc3ccccc3)c2n1	18.4	3.9	-2.2	-9.8	55.0*	8.8
COc1ccc(OC)c(/C=C2\SC(=S)N(Cc3cccnc3)C2=O)c1	27.8	30.4	3.0	3.5	81.8*	-12.0
FC(F)(F)c1ccc(N2CCN(c3ncnc4c3nnn4Cc3ccccc3Cl)CC2)cc1	13.1	1.4	12.6	9.7	-1.2	50.6
O=C(/C=C/c1ccccc1)NNc1ccc(Cl)cc1	31.3	97.3*	-69.5	6.9	99.5*	8.8
COc1cccc(CN(C(=O)Cc2c[nH]c3ccccc23)C(C(=O)NC2CCCCC2)c2cccs2)c1 (configuration not stated)	-1.6	29.5	-4.9	27.2	14.0	54.8*
CCC(=O)Nc1cccc(-n2nnnc2SCC(=O)c2ccc(C)c(C)c2)c1	-6.1	-40.1	18.7	14.9	99.4*	26.3
Cc1nn(-c2ccccc2)c(C)c1-c1ccccc1O	13.8	-1.4	-6.1	12.7	·	-7.9
O=C(N/N=C/c1ccc(O)cc1O)/C(=C/c1ccccc1)CCO	10.0	-7.2	-7.2	·	98.0*	6.4
O=C(Nc1ccccc1C(=O)Nc1ccncc1)c1ccccc1	4.3	-4.3	2.2	8.6	·	1.1
CC1CCc2c(sc(/N=C/c3ccco3)c2C(N)=O)C1 (configuration not stated)	23.9	66.9	-6.2	3.6	·	-6.0
Nc1c(C(=O)NCCc2ccc(Cl)cc2)sc2ccc(S(=O)(=O)N3CCCCC3)cc12	16.7	-11.3	1.0	6.8	82.6*	59.5*
Cc1ccc(C(CC(N)=O)c2ccco2)cc1 (configuration not stated)	-3.6	4.6	-15.6	-9.3	-1.6	-4.7
SMILES	NALP3 yeast inh	Calb FLC	PolyA inh	NALP1 yeast inh	Lmaj promast	T cruzi repl
CCCn1c(=O)c2ccccc2n2c(SCc3cc(=O)oc4ccc5ccccc5c34)nnc12	6.6	13.7	7.1	0.1	62.5*	14.4
Cc1cc(NC(=O)CCCn2nc(C)c([N+](=O)[O-])c2C)no1	5.2	-4.9	1.9	7.7	-5.0	2.9
CC1=C(NCCc2ccccc2)CCC1=O	12.8	-3.3	12.1	-4.1	63.8*	4.2
O=C(CN(Cc1ccc(F)cc1)C(=O)C1CSC(=O)C1)NC1CCCCC1 (configuration not stated)	1.0	2.7	-9.6	-0.9	98.5*	3.4
CCNc1nc(N2CCCC2)nc(N2CCCC2)n1	-9.8	-11.9	7.8	-3.5	72.8*	-12.0
Cc1ccccc1N=C1NC(=O)CS1	6.5	-10.3	-1.1	21.2	-1.3	-8.1
O=C(OCC(=O)C12CC3CC(CC(C3)C1)C2)c1cccnc1Cl	13.9	?	-11.0	31.0	60.3*	4.5
CCCCOc1ccc(C(=O)C(CN2CCOCC2)c2ccccc2)cc1 (configuration not stated)	23.6	-3.0	-27.0	-7.3	100.5*	20.4
COc1ccccc1C(=O)NCCC(=O)Nc1ccncc1	-3.5	-3.8	-11.9	·	·	-15.2
CCCNC(=O)COc1coc(CN2CCN(C(=O)c3ccco3)CC2)cc1=O	6.6	-5.9	-4.2	·	·	-3.7
Cc1ccccc1NC(=O)CSc1nc(O)cc(=O)n1C	6.2	-8.3	18.4	·	·	5.5
O=C(Cn1c(=O)oc2cc(S(=O)(=O)N3CCCCC3)ccc21)N1CCCCC1	15.7	39.9	13.4	2.9	·	3.1
COc1ccc(N2C(=O)CC2(C#N)c2ccc(OCc3ccccc3)cc2)cc1 (configuration not stated)	15.6	-3.4	-0.7	4.3	68.2*	24.2
Cc1cc(SCC#N)n2nc(C)c(-c3ccc(Cl)cc3)c2n1	13.9	?	2.6	2.1	1.2	-5.8
CCN(C(=O)COC(=O)/C=C/c1cccc([N+](=O)[O-])c1)c1c(N)n(Cc2ccccc2)c(=O)[nH]c1=O	9.7	·	·	·	·	·
Cc1ccc(NC(=S)Nn2cnnc2)cc1	5.5	-22.4	-6.5	1.8	1.7	0.8
COc1ccc(N2CCN(C(=O)C(Cc3ccccc3)n3cccc3)CC2)cc1 (configuration not stated)	13.6	-1.5	8.7	1.1	5.8	-8.6
CC1CCN(c2nc3c(c(=O)[nH]c(=O)n3C)n2CCSc2nc3ccccc3o2)CC1	·	4.3	0.6	31.8	-3.2	1.5
Cc1ccc(S(=O)(=O)N2CCN(Cc3ccccc3C(F)(F)F)CC2)cc1	19.9	-7.5	3.2	4.5	-0.2	0.3
CCOc1ccccc1OCCC(=O)OCC(=O)Nc1c(C)nn(-c2ccccc2)c1C	9.2	·	-11.9	·	·	-13.7
CCn1c2ccccc2c2cc(CNCCCN3CCOCC3)ccc21	17.3	-1.7	-5.5	-12.1	·	60.7*
